These results are taken from ChEMBL document CHEMBL5376013, “Design, synthesis and biological evaluation of novel morpholinopyrimidine-5-carbonitrile derivatives as dual PI3K/mTOR inhibitors” (RSC Med Chem, 2024).

Bounds are passed on as bounds.

Format in all cases: functional
Conditions in all cases: read-out: GI

One assay relates to RPMI-8226. Description: Antitumor activity against human RPMI-8226 cells assessed as growth inhibition at 10 uM relative to control. Put shortly:
(§1)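 After drug addition, plates were incubated 48 h at 37 °C under 5% CO2. Adherent cells were fixed with cold TCA (10% final, 60 min, 4 °C) and suspension cells with 16% final TCA. Staining used 0.4% SRB in 1% acetic acid, solubilized in 10 mM trizma, read at A515. Percent growth was calculated from time-zero, control and treated absorbances.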

Another assay has as its system NCI-H460. Description: Antitumor activity against human NCI-H460 cells assessed as growth inhibition at 10 uM relative to control. Put shortly:
as §1

The next assay concerns T47D. Description: Antitumor activity against human T47D cells assessed as growth inhibition at 10 uM relative to control. Put shortly: (§2)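 Drug exposure 48 h at 37 °C, 5% CO2. Adherent cells fixed with cold TCA (10% final), suspension cells with TCA (16% final). Stained with 0.4% SRB in 1% acetic acid, dissolved in 10 mM Tris, A515. Growth relative to time-zero and untreated control.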

Another assay has as its system SW-620. In words: Antitumor activity against human SW-620 cells assessed as growth inhibition at 10 uM relative to control. The gist of the method:
as §2

The test system of another assay is SN12C. Description: Antitumor activity against human SN12C cells assessed as growth inhibition at 10 uM relative to control. The gist of the method: as §2
The test system of a further assay is KM12. Description: Antitumor activity against human KM12 cells assessed as growth inhibition at 10 uM relative to control. The gist of the method: as §1
The subject of another assay is NCI/ADR-RES. In words: Antitumor activity against human NCI-ADR-RES cells assessed as growth inhibition at 10 uM relative to control. Put shortly: as §1
In the next assay the test system is MDA-MB-468. In words: Antitumor activity against human MDA-MB-468 cells assessed as growth inhibition at 10 uM relative to control. Put shortly: as §1
A further assay deals with UACC-62. Description: Antitumor activity against human UACC-62 cells assessed as growth inhibition at 10 uM relative to control. The gist of the method: as §2
The subject of a further assay is Malme-3M. In words: Antitumor activity against human Malme-3M cells assessed as growth inhibition at 10 uM relative to control. The gist of the method: as §1
A further assay has as its system SK-MEL-28. Description: Antitumor activity against human SK-MEL-28 cells assessed as growth inhibition at 10 uM relative to control. Put shortly: as §2
For a further assay, the system named is CCRF-CEM. In words: Antitumor activity against human CCRF-CEM cells assessed as growth inhibition at 10 uM relative to control. The gist of the method: as §1
The next assay has as its system HT-29. Description: Antitumor activity against human HT-29 cells assessed as growth inhibition at 10 uM relative to control. Put shortly:
as §1

The test system of a further assay is ACHN. In words: Antitumor activity against human ACHN cells assessed as growth inhibition at 10 uM relative to control. Put shortly:
as §1

As for `N#Cc1c(-c2ccc(Cl)cc2)nc(N/N=C/c2ccco2)nc1N1CCOCC1`, the inhibition of growth at 10 µM in the assay with RPMI-8226 is 33.5%; in the assay with NCI-H460, 31.8%; in the assay with T47D, 76.8%; with SW-620, 17.8%; in the assay with SN12C, 17.9%; in the assay with KM12, less than 1%. Also, the inhibition of growth at 10 µM in the assay on NCI/ADR-RES was 24.2%; in the assay with MDA-MB-468 it was 69.1%; in the assay on UACC-62, 41.8%; in the assay with Malme-3M, 57.6%; in the assay on SK-MEL-28, 34.1%; in the assay with CCRF-CEM it was 11.3%. The results for the inhibition of growth at 10 µM in the assay on HT-29 and with ACHN were 13% and 23.3%, respectively.

For `N#Cc1c(-c2ccc(Cl)cc2)nc(N/N=C/c2cccc(F)c2)nc1N1CCOCC1`, the inhibition of growth at 10 µM with RPMI-8226 is 22.3%; with NCI-H460 it was less than 1%; in the assay on T47D, 11.2%; in the assay with SW-620, less than 1%; with SN12C it was less than 1%; in the assay with KM12, 16%. For the same compound, the inhibition of growth at 10 µM with NCI/ADR-RES was less than 1%; with MDA-MB-468, less than 1%; with UACC-62, less than 1%; in the assay on Malme-3M, less than 1%; with SK-MEL-28 it was less than 1%; with CCRF-CEM, 19.6%. Further, the inhibition of growth at 10 µM in the assay on HT-29 amounted to 30%; with ACHN, 10.2%.

As for `N#Cc1c(-c2ccc(Cl)cc2)nc(NN)nc1N1CCOCC1`, the inhibition of growth at 10 µM with RPMI-8226 was less than 1%; in the assay on NCI-H460 it was less than 1%; in the assay with T47D, 17.4%; in the assay on SW-620 it was less than 1%; in the assay on SN12C, less than 1%; with KM12, less than 1%. Besides, the inhibition of growth at 10 µM in the assay with NCI/ADR-RES was less than 1%; in the assay on MDA-MB-468 it was less than 1%; in the assay on UACC-62, 10.7%; in the assay on Malme-3M, less than 1%; in the assay on SK-MEL-28, less than 1%; in the assay on CCRF-CEM, less than 1%. Besides, the inhibition of growth at 10 µM with HT-29 and in the assay on ACHN was less than 1% in each case.

In the case of `N#Cc1c(-c2ccc(Cl)cc2)[nH]c(=S)[nH]c1=O`, the inhibition of growth at 10 µM in the assay with RPMI-8226, in the assay on NCI-H460, in the assay on T47D, with SW-620, with SN12C and with KM12 was less than 1% throughout. Besides, the inhibition of growth at 10 µM in the assay on NCI/ADR-RES, in the assay on MDA-MB-468, with UACC-62, in the assay on Malme-3M, with SK-MEL-28 and in the assay with CCRF-CEM was less than 1% throughout. Besides, the inhibition of growth at 10 µM in the assay with HT-29 and in the assay with ACHN was less than 1% in each case.

`N#Cc1c(-c2ccc(Cl)cc2)nc(NN2C(=O)CCC2=O)nc1N1CCOCC1`: the inhibition of growth at 10 µM in the assay on RPMI-8226, in the assay with NCI-H460, in the assay on T47D, with SW-620, in the assay with SN12C and with KM12 was less than 1% each time. Besides, the inhibition of growth at 10 µM in the assay with NCI/ADR-RES, with MDA-MB-468, with UACC-62, with Malme-3M, in the assay with SK-MEL-28 and with CCRF-CEM was less than 1% in each case. Further, the inhibition of growth at 10 µM in the assay with HT-29 and in the assay on ACHN was less than 1% throughout.
